Test results taken from ChEMBL document CHEMBL1131320, “Role of the C(6)-hydroxy group in bicyclomycin: synthesis, structure, and chemical, biochemical, and biological properties” (1998).
Values after ≈ are worked out from the molar mass of the structure shown.

Key:
[1] = target: Transcription termination factor rho (Escherichia coli) (UniProt P0AG30); assay: The compound was tested for the % inhibition of rho poly(C)-stimulated ATPase activity at 400 uM
Escherichia coli [2] = assay: The compound was tested for minimum inhibitory concentration (MIC) against Escherichia coli W3350 cells; format: functional
Method in brief: (§1)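 Filter-disk assay; MIC taken as the average minimum inhibitory concentration from duplicate tests.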

[3] = target: Transcription termination factor rho (Escherichia coli) (UniProt P0AG30); assay: The compound was tested for the concentration to inhibit 50% of ATPase activity
Escherichia coli [4] = assay: The compound was tested for the concentration to inhibit 50% of transcription termination activity in Escherichia coli-rho and is expressed in I50.; format: functional
Method in brief: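 Rho-dependent transcription termination following Platt and co-workers, at pH 7.9 with [α-³²P]UTP and rho purified from E. coli AR120/p39-AS. I50 is the average 50% inhibition concentration from duplicate tests.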

Escherichia coli [5] = assay: The compound was tested for the % inhibition of transcription termination (TT) activity in Escherichia coli-rho at 100 uM; format: functional
Method in brief: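 Rho-dependent transcription termination (Platt method), at pH 7.9 with [α-³²P]UTP label and purified E. coli rho. Percent termination is read at 100 µM.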

Escherichia coli [6] = assay: The compound was tested for minimum inhibitory concentration (MIC) against Escherichia coli W3350 cells.; format: functional
Method in brief: as §1

Escherichia coli [7] = assay: The compound was tested for the % inhibition of rho poly(C)-stimulated ATPase activity at 400 uM; format: functional
Method in brief: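 Poly(C)-dependent ATPase of purified E. coli rho (AR120/p39-AS overexpression, Lowry-quantified), run at pH 7.9 with [γ-³²P]ATP. Percent inhibition is read at 400 µM alongside a concurrently run parent-antibiotic reference.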

Sequence of Transcription termination factor rho (Escherichia coli) (P0AG30 whole entry, looked up): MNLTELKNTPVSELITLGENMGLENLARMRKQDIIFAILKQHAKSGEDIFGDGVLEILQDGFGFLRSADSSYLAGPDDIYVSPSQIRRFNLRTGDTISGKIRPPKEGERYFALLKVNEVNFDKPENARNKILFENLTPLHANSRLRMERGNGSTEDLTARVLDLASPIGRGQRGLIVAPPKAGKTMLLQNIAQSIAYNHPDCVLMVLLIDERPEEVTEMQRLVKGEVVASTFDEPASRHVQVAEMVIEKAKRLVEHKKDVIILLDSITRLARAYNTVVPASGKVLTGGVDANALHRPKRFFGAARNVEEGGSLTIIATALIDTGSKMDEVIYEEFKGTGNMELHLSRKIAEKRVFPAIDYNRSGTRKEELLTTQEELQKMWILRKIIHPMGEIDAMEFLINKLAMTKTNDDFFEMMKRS

Row | inhibition [1] [%] | MIC (Escherichia coli [2]; read-out: MIC) [µg/mL] | I50 [3] | MIC (Escherichia coli [2]) [µg/mL] | MIC (Escherichia coli [6]) [µg/mL] | SMILES | I50 (Escherichia coli [4]) [µM] | inhibition at 100 µM (Escherichia coli [5]) [%] | inhibition at 400 µM (Escherichia coli [7]) [%]
1 | 7 | > 32 | > 400 |  |  | C=C1CCOC2([C@@H](O)[C@@](C)(O)CO)NC(=O)[C@@]1(N(C)OC)NC2=O | > 100 | 0 | 
2 | 28 | > 32 | > 400 |  |  | C=C1CCOC2([C@@H](O)[C@@](C)(O)CO)NC(=O)[C@@]1(S)NC2=O | > 100 | 8 | 
3 | 13 | > 32 | > 400 |  |  | C=C1CCOC2([C@@H](O)[C@@](C)(O)CO)NC(=O)[C@@]1(NOC)NC2=O | > 100 | 0 | 
4 | 15 | > 32 | > 400 |  |  | C=C1CCOC2([C@@H](O)[C@@](C)(O)CO)NC(=O)[C@@]1(NC(C)=O)NC2=O | > 100 | 1 | 
5 | 3 | > 32 | > 400 |  |  | C=C1CCOC2([C@@H](O)[C@@](C)(O)CO)NC(=O)[C@@]1(NC)NC2=O | > 100 | 2 | 
6 | 16 | > 32 | > 400 |  |  | C=C1CCOC2([C@@H](O)[C@@](C)(O)CO)NC(=O)[C@@]1(N(C)O)NC2=O | > 100 | 0 | 
7 | 45 | > 32 | > 400 |  |  | C=C1CCOC2([C@@H](O)[C@@](C)(O)CO)NC(=O)[C@@]1(NO)NC2=O | > 100 | 22 | 
8 |  |  |  | 250 (≈ 827 µM) |  | C=C1CCOC2([C@@H](O)[C@@](C)(O)CO)NC(=O)[C@@]1(O)NC2=O | 5 | 100 | 
9 | 1 |  | > 400 |  | > 32 | C=C1CCOC2([C@@H](O)[C@@](C)(O)CO)NC(=O)[C@@]1(N(C)C)NC2=O | > 100 | 1 | 
10 |  |  | > 400 |  | > 32 | C=C1CCOC2([C@@H](O)[C@@](C)(O)CO)NC(=O)[C@@]1(N)NC2=O | > 100 | 5 | 17
